From ChEMBL document CHEMBL3227917, “Structure-activity relationships of dimeric Catharanthus alkaloids. 2. Experimental antitumor activities of N-substituted deacetylvinblastine amide (vindesine) sulfates” (J Med Chem, 1979) come the findings set out here.

A word on the LD50: it is the dose expected to kill half of the subjects tested.

Data set [1] relates to CHO. The data set is described as follows: Mitotic arrest in CHO cells assessed as increase in cell accumulation at 2 ug/ml. The data set is classed as functional, Cricetulus griseus. The essentials:
(§1)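 Chinese hamster ovary cells in tissue culture, scored for mitotic arrest as increase in cells in mitotic arrest over control: +++, 40–50%; ++, 15–40%; +, 10–15%; ±, 7–10%; –, 3–7%. Cytotoxicity noted separately.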

Data set [2] relates to CHO. The data set is described as follows: Mitotic arrest in CHO cells assessed as increase in cell accumulation at 0.2 ug/ml. The data set is classed as functional, Cricetulus griseus. Summed up: as §1
Data set [3] deals with P388/VCR. The data set can be described thus: Antitumor activity against mouse P388/VCR cells allografted in CD2F1 mouse assessed as increase in host lifespan at 1.00 mg/kg, ip administered on days 1, 5 and 9. The following applies: route intraperitoneal. The data set is classed as functional. The essentials: (§2)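 Groups of eight male CD2F1 mice bearing P388 leukemia, run at NCI. Sulfate salts given ip on days 1, 5 and 9. Read-out is percent increase in lifespan.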

Data set [4] can be described thus: Antitumor activity against mouse P388/VCR/I/63 cells allografted in Dublin-CDF1 mouse assessed as day of host death at 1.5 mg/kg, ip administered on days 1, 5 and 9 (reference value: 10 days). The data set is classed as functional. Particulars: route intraperitoneal.
Data set [5] has as its system P388/VCR. The data set can be described thus: Antitumor activity against mouse P388/VCR cells allografted in B6D2F1 mouse assessed as increase in host lifespan at 0.90 mg/kg, ip administered on days 1, 5 and 9. It is filed as functional. Particulars: dose 0.9 mg/kg; route intraperitoneal. The essentials:
(§3)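 P388/VCR leukemia in groups of 10 B6D2F1 mice, run at Lilly using the cell strain received from NCI. Sulfate salts given ip on days 1, 5 and 9. Read-out is percent increase in lifespan.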

The subject of data set [6] is P388/S. The data set can be described thus: Antitumor activity against mouse P388/S cells allografted in CD2F1 mouse assessed as increase in host lifespan at 0.36 mg/kg, ip administered on days 1, 5 and 9. It is filed as functional. Particulars: route intraperitoneal. Summed up:
as §2

Data set [7] in a line: Antitumor activity against mouse P1534 cells allografted in DBA2 mouse assessed as tumor growth inhibition at 0.25 mg/kg, ip administered daily for 8 to 10 days. It is filed as functional. Particulars: route intraperitoneal, read-out: TGI. The essentials:
(§4)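 P1534(J) leukemia implanted sc in DBA2 mice; sulfate salts dosed ip daily for 8–10 days. Growth inhibition scored –, 0–25%; +, 26–50%; ++, 51–75%; +++, 76–100%; T, lethal to ≥5 of 10 animals per group. Average of one or more tests.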

The test system of data set [8] is P388/S. The data set can be described thus: Antitumor activity against mouse P388/S cells allografted in CD2F1 mouse assessed as increase in host lifespan at 0.60 mg/kg, ip administered on days 1, 5 and 9. The data set is classed as functional. The following applies: dose 0.6 mg/kg; route intraperitoneal. The essentials:
as §2

For data set [9], the system named is CHO. The data set can be described thus: Mitotic arrest in CHO cells assessed as increase in cell accumulation at 0.002 ug/ml. The data set is classed as functional, Cricetulus griseus. The essentials: as §1
A short description of data set [10]: Antitumor activity against mouse P1534 cells allografted in DBA2 mouse assessed as tumor growth inhibition at 0.10 mg/kg, ip administered daily for 8 to 10 days. The following applies: route intraperitoneal, read-out: TGI. The data set is classed as functional. Summed up:
as §4

Data set [11] can be described thus: Antitumor activity against mouse P388/VCR/I/63 cells allografted in Dublin-CDF1 mouse assessed as increase in host lifespan at 1.5 mg/kg, ip administered on days 1, 5 and 9. It is filed as functional. Particulars: route intraperitoneal.
The subject of data set [12] is P388/VCR. The data set can be described thus: Antitumor activity against mouse P388/VCR cells allografted in CD2F1 mouse assessed as increase in host lifespan at 0.36 mg/kg, ip administered on days 1, 5 and 9. The following applies: route intraperitoneal. The data set is classed as functional. Summed up: as §2
Data set [13] can be described thus: Antitumor activity against mouse P1534 cells allografted in DBA2 mouse assessed as tumor growth inhibition at 0.20 mg/kg, ip administered daily for 8 to 10 days. The data set is classed as functional. The following applies: route intraperitoneal, read-out: TGI. The essentials: as §4
Data set [14] in a line: Toxicity in iv dosed mouse assessed as lethality. The data set is classed as organism-based. Particulars: in vivo.
Data set [15] has as its system P388/VCR. The data set is described as follows: Antitumor activity against mouse P388/VCR cells allografted in B6D2F1 mouse assessed as increase in host lifespan at 0.60 mg/kg, ip administered on days 1, 5 and 9. It is filed as functional. The following applies: dose 0.6 mg/kg; route intraperitoneal. The essentials: as §3
In data set [16] the test system is P388/VCR. The data set is described as follows: Antitumor activity against mouse P388/VCR cells allografted in CD2F1 mouse assessed as increase in host lifespan at 0.60 mg/kg, ip administered on days 1, 5 and 9. It is filed as functional. The following applies: dose 0.6 mg/kg; route intraperitoneal. Summed up:
as §2

In data set [17] the test system is CHO. The data set is described as follows: Cytotoxicity against CHO cells at 0.02 ug/ml. Particulars: chinese hamster. The data set is classed as cell-based, Cricetulus griseus. Summed up:
as §1

The subject of data set [18] is CHO. The data set can be described thus: Mitotic arrest in CHO cells assessed as increase in cell accumulation at 0.02 ug/ml. It is filed as functional, Cricetulus griseus. The essentials: as §1
Data set [19] deals with P388/S. The data set is described as follows: Antitumor activity against mouse P388/S cells allografted in CD2F1 mouse assessed as increase in host lifespan at 1.00 mg/kg, ip administered on days 1, 5 and 9. Particulars: route intraperitoneal. It is filed as functional. The essentials: as §2
The test system of data set [20] is P388/S. The data set can be described thus: Antitumor activity against mouse P388/S cells allografted in CD2F1 mouse assessed as increase in host lifespan at 1.67 mg/kg, ip administered on days 1, 5 and 9. Particulars: route intraperitoneal. It is filed as functional. Summed up:
as §2

In data set [21] the test system is P388/VCR. The data set can be described thus: Antitumor activity against mouse P388/VCR cells allografted in B6D2F1 mouse assessed as increase in host lifespan at 1.20 mg/kg, ip administered on days 1, 5 and 9. It is filed as functional. Particulars: dose 1.2 mg/kg; route intraperitoneal. Summed up: as §3
In another data set the test system is Mus musculus. The data set can be described thus: Toxicity in CD2F1 mouse allografted with mouse P388/VCR cells at 1.67 mg/kg, ip administered on days 1, 5 and 9. It is filed as organism-based. Details: dose 1.67 mg/kg, route intraperitoneal. The following applies: in vivo.

With `CC[C@]1(O)C[C@@H]2C[C@](C(=O)OC)(c3cc4c(cc3OC)N(C)[C@H]3[C@@](O)(C(N)=O)[C@H](O)[C@]5(CC)C=CCN6CC[C@]43[C@@H]65)c3[nH]c4ccccc4c3CC[N+]([O-])(C2)C1`, the Activity in the data set with CHO [1] stood at 15%; with CHO [2], 7%.

Consider `CC[C@]1(O)C[C@H]2CN(CCc3c([nH]c4ccccc34)[C@@](C(=O)OC)(c3cc4c(cc3OC)N(C=O)[C@H]3[C@@](O)(C(=O)OC)[C@H](OC(C)=O)[C@]5(CC)C=CCN6CC[C@]43[C@@H]65)C2)C1.O=S(=O)(O)O` [VINCRISTINE SULFATE], for which the Activity in the data set with P388/VCR [3] came to 0%; in [4] it was 15 days; in the data set on P388/VCR [5] it was 0%; in the data set on P388/S [6], 83%; with P388/S [8] it was 83%; with CHO [9], 10%. The Activity in data set [11] was 50%; with P388/VCR [12] it was 0%; in the data set on P388/VCR [15], 5%; with P388/VCR [16], 0%; in the data set on CHO [17], “Toxic”; with CHO [18] it was 40%. The Activity in the data set on P388/S [19] is 138%; in the data set on P388/S [20], 96%; in the data set on P388/VCR [21], 0%; in the data set on Mus musculus it was “Toxic”. For the same molecule, the inhibition in vivo at 0.25 mg/kg in data set [7] worked out at 76%. Besides, the inhibition in vivo at 0.1 mg/kg in data set [10] was found to be 51%. For the same molecule, the inhibition in vivo at 0.2 mg/kg in data set [13] stood at 76%. The LD50 in data set [14] came out at 2.1 mg/kg.
